System: patients with advanced solid tumors
Test: Toxicity by grade
Format: in vivo, human
Conditions: first cycle including veliparib with carboplatin and paclitaxel, n=73
In short: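 Adverse events were tabulated descriptively as maximum grade in three groups: the chemotherapy-only lead-in cycle, the first veliparib-containing cycle, and all cycles. CBC and serum chemistry including liver function tests were drawn weekly during cycles 1–2, then at the start of every cycle. Veliparib was oral, twice daily on days 1–7; carboplatin/paclitaxel were IV every 21 days.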

## C[C@]1(c2nc3c(C(N)=O)cccc3[nH]2)CCCN1 [veliparib]
  Alanine aminotransferase increased, Any Grade: 2 (3) number of patients (%)
  Alanine aminotransferase increased, Grade 1: 2 (3) number of patients (%)
  Alanine aminotransferase increased, Grade 2: 0 number of patients (%)
  Alanine aminotransferase increased, Grade 3: 0 number of patients (%)
  Alanine aminotransferase increased, Grade 4: 0 number of patients (%)
  Alkaline phosphatase increased, Any Grade: 2 (3) number of patients (%)
  Alkaline phosphatase increased, Grade 1: 1 (1) number of patients (%)
  Alkaline phosphatase increased, Grade 2: 1 (1) number of patients (%)
  Alkaline phosphatase increased, Grade 3: 0 number of patients (%)
  Alkaline phosphatase increased, Grade 4: 0 number of patients (%)
  Allergic reaction, Any Grade: 3 (4) number of patients (%)
  Allergic reaction, Grade 1: 2 (3) number of patients (%)
  Allergic reaction, Grade 2: 0 number of patients (%)
  Allergic reaction, Grade 3: 0 number of patients (%)
  Allergic reaction, Grade 4: 1 (1) number of patients (%)
  Alopecia, Any Grade: 17 (23) number of patients (%)
  Alopecia, Grade 1: 13 (18) number of patients (%)
  Alopecia, Grade 2: 4 (5) number of patients (%)
  Alopecia, Grade 3: 0 number of patients (%)
  Alopecia, Grade 4: 0 number of patients (%)
  Anemia, Any Grade: 24 (33) number of patients (%)
  Anemia, Grade 1: 4 (5) number of patients (%)
  Anemia, Grade 2: 18 (25) number of patients (%)
  Anemia, Grade 3: 2 (3) number of patients (%)
  Anemia, Grade 4: 0 number of patients (%)
  Anorexia, Any Grade: 4 (5) number of patients (%)
  Anorexia, Grade 1: 4 (5) number of patients (%)
  Anorexia, Grade 2: 0 number of patients (%)
  Anorexia, Grade 3: 0 number of patients (%)
  Anorexia, Grade 4: 0 number of patients (%)
  Anxiety, Any Grade: 1 (1) number of patients (%)
  Anxiety, Grade 1: 1 (1) number of patients (%)
  Anxiety, Grade 2: 0 number of patients (%)
  Anxiety, Grade 3: 0 number of patients (%)
  Anxiety, Grade 4: 0 number of patients (%)
  Any adverse event, Any Grade: 67 (92) number of patients (%)
  Any adverse event, Grade 1: 57 (78) number of patients (%)
  Any adverse event, Grade 2: 46 (63) number of patients (%)
  Any adverse event, Grade 3: 34 (47) number of patients (%)
  Any adverse event, Grade 4: 26 (36) number of patients (%)
  Arthralgia, Any Grade: 6 (8) number of patients (%)
  Arthralgia, Grade 1: 5 (7) number of patients (%)
  Arthralgia, Grade 2: 1 (1) number of patients (%)
  Arthralgia, Grade 3: 0 number of patients (%)
  Arthralgia, Grade 4: 0 number of patients (%)
  Aspartate aminotransferase increased, Any Grade: 2 (3) number of patients (%)
  Aspartate aminotransferase increased, Grade 1: 2 (3) number of patients (%)
  Aspartate aminotransferase increased, Grade 2: 0 number of patients (%)
  Aspartate aminotransferase increased, Grade 3: 0 number of patients (%)
  Aspartate aminotransferase increased, Grade 4: 0 number of patients (%)
  Blood bilirubin increased, Any Grade: 1 (1) number of patients (%)
  Blood bilirubin increased, Grade 1: 1 (1) number of patients (%)
  Blood bilirubin increased, Grade 2: 0 number of patients (%)
  Blood bilirubin increased, Grade 3: 0 number of patients (%)
  Blood bilirubin increased, Grade 4: 0 number of patients (%)
  Bone pain, Any Grade: 1 (1) number of patients (%)
  Bone pain, Grade 1: 1 (1) number of patients (%)
  Bone pain, Grade 2: 0 number of patients (%)
  Bone pain, Grade 3: 0 number of patients (%)
  Bone pain, Grade 4: 0 number of patients (%)
  Chills, Any Grade: 1 (1) number of patients (%)
  Chills, Grade 1: 1 (1) number of patients (%)
  Chills, Grade 2: 0 number of patients (%)
  Chills, Grade 3: 0 number of patients (%)
  Chills, Grade 4: 0 number of patients (%)
  Constipation, Any Grade: 6 (8) number of patients (%)
  Constipation, Grade 1: 4 (5) number of patients (%)
  Constipation, Grade 2: 2 (3) number of patients (%)
  Constipation, Grade 3: 0 number of patients (%)
  Constipation, Grade 4: 0 number of patients (%)
  Cough, Any Grade: 2 (3) number of patients (%)
  Cough, Grade 1: 2 (3) number of patients (%)
  Cough, Grade 2: 0 number of patients (%)
  Cough, Grade 3: 0 number of patients (%)
  Cough, Grade 4: 0 number of patients (%)
  Creatinine increased, Any Grade: 3 (4) number of patients (%)
  Creatinine increased, Grade 1: 3 (4) number of patients (%)
  Creatinine increased, Grade 2: 0 number of patients (%)
  Creatinine increased, Grade 3: 0 number of patients (%)
  Creatinine increased, Grade 4: 0 number of patients (%)
  Cytokine release syndrome, Any Grade: 1 (1) number of patients (%)
  Cytokine release syndrome, Grade 1: 0 number of patients (%)
  Cytokine release syndrome, Grade 2: 1 (1) number of patients (%)
  Cytokine release syndrome, Grade 3: 0 number of patients (%)
  Cytokine release syndrome, Grade 4: 0 number of patients (%)
  Dehydration, Any Grade: 1 (1) number of patients (%)
  Dehydration, Grade 1: 0 number of patients (%)
  Dehydration, Grade 2: 1 (1) number of patients (%)
  Dehydration, Grade 3: 0 number of patients (%)
  Dehydration, Grade 4: 0 number of patients (%)
  Diarrhea, Any Grade: 5 (7) number of patients (%)
  Diarrhea, Grade 1: 5 (7) number of patients (%)
  Diarrhea, Grade 2: 0 number of patients (%)
  Diarrhea, Grade 3: 0 number of patients (%)
  Diarrhea, Grade 4: 0 number of patients (%)
  Dizziness, Any Grade: 3 (4) number of patients (%)
  Dizziness, Grade 1: 3 (4) number of patients (%)
  Dizziness, Grade 2: 0 number of patients (%)
  Dizziness, Grade 3: 0 number of patients (%)
  Dizziness, Grade 4: 0 number of patients (%)
  Dry mouth, Any Grade: 2 (3) number of patients (%)
  Dry mouth, Grade 1: 2 (3) number of patients (%)
  Dry mouth, Grade 2: 0 number of patients (%)
  Dry mouth, Grade 3: 0 number of patients (%)
  Dry mouth, Grade 4: 0 number of patients (%)
  Dysesthesia, Any Grade: 1 (1) number of patients (%)
  Dysesthesia, Grade 1: 1 (1) number of patients (%)
  Dysesthesia, Grade 2: 0 number of patients (%)
  Dysesthesia, Grade 3: 0 number of patients (%)
  Dysesthesia, Grade 4: 0 number of patients (%)
  Dysgeusia, Any Grade: 2 (3) number of patients (%)
  Dysgeusia, Grade 1: 2 (3) number of patients (%)
  Dysgeusia, Grade 2: 0 number of patients (%)
  Dysgeusia, Grade 3: 0 number of patients (%)
  Dysgeusia, Grade 4: 0 number of patients (%)
  Dyspepsia, Any Grade: 3 (4) number of patients (%)
  Dyspepsia, Grade 1: 2 (3) number of patients (%)
  Dyspepsia, Grade 2: 1 (1) number of patients (%)
  Dyspepsia, Grade 3: 0 number of patients (%)
  Dyspepsia, Grade 4: 0 number of patients (%)
  Dysphagia, Any Grade: 2 (3) number of patients (%)
  Dysphagia, Grade 1: 2 (3) number of patients (%)
  Dysphagia, Grade 2: 0 number of patients (%)
  Dysphagia, Grade 3: 0 number of patients (%)
  Dysphagia, Grade 4: 0 number of patients (%)
  Dyspnea, Any Grade: 3 (4) number of patients (%)
  Dyspnea, Grade 1: 2 (3) number of patients (%)
  Dyspnea, Grade 2: 1 (1) number of patients (%)
  Dyspnea, Grade 3: 0 number of patients (%)
  Dyspnea, Grade 4: 0 number of patients (%)
  Edema limbs, Any Grade: 3 (4) number of patients (%)
  Edema limbs, Grade 1: 3 (4) number of patients (%)
  Edema limbs, Grade 2: 0 number of patients (%)
  Edema limbs, Grade 3: 0 number of patients (%)
  Edema limbs, Grade 4: 0 number of patients (%)
  Erythema multiforme, Any Grade: 1 (1) number of patients (%)
  Erythema multiforme, Grade 1: 0 number of patients (%)
  Erythema multiforme, Grade 2: 1 (1) number of patients (%)
  Erythema multiforme, Grade 3: 0 number of patients (%)
  Erythema multiforme, Grade 4: 0 number of patients (%)
  Esophagitis, Any Grade: 1 (1) number of patients (%)
  Esophagitis, Grade 1: 1 (1) number of patients (%)
  Esophagitis, Grade 2: 0 number of patients (%)
  Esophagitis, Grade 3: 0 number of patients (%)
  Esophagitis, Grade 4: 0 number of patients (%)
  Fatigue, Any Grade: 27 (37) number of patients (%)
  Fatigue, Grade 1: 18 (24) number of patients (%)
  Fatigue, Grade 2: 5 (7) number of patients (%)
  Fatigue, Grade 3: 4 (5) number of patients (%)
  Fatigue, Grade 4: 0 number of patients (%)
  Febrile neutropenia, Any Grade: 5 (7) number of patients (%)
  Febrile neutropenia, Grade 1: 0 number of patients (%)
  Febrile neutropenia, Grade 2: 0 number of patients (%)
  Febrile neutropenia, Grade 3: 3(4) number of patients (%)
  Febrile neutropenia, Grade 4: 2 (3) number of patients (%)
  Fever, Any Grade: 3 (4) number of patients (%)
  Fever, Grade 1: 2 (3) number of patients (%)
  Fever, Grade 2: 0 number of patients (%)
  Fever, Grade 3: 1 (1) number of patients (%)
